Experimental findings from ChEMBL document CHEMBL1153905, “Functionalized 3-benzylidene-indolin-2-ones: inducers of NAD(P)H-quinone oxidoreductase 1 (NQO1) with antiproliferative activity” (Bioorg Med Chem, 2009) are described below.

Data set [1] deals with T1, CYP1A1 (Mus musculus, UniProt P00184).
T1 sequence (P00184 whole entry): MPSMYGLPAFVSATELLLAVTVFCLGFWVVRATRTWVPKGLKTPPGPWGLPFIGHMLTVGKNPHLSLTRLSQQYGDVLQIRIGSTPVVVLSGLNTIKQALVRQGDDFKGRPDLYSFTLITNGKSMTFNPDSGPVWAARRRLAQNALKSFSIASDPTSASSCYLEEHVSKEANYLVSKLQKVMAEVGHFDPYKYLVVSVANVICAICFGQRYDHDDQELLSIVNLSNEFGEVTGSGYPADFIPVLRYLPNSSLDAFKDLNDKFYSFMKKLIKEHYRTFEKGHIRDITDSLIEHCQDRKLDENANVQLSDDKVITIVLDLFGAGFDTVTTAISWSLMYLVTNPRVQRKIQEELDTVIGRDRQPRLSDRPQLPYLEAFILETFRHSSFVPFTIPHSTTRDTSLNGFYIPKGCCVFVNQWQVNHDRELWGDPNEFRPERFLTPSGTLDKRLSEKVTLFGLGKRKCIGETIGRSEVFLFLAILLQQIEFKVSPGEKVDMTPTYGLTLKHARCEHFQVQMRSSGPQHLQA
The experiment in a line: Induction of CYP1A1 activity in mouse Hepa-1c1c7 cells assessed as induction ratio at 0.1 uM after 48 hrs by EROD assay relative to control. Format: ADME, cell-based. Summed up: (§1)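 About 10,000 Hepa1c1c7 cells/well cultured 24 h, then compound (0.5% DMSO final) for 48 h, at roughly 4 × the concentration doubling NQO1 activity. After PBS wash, cells given 5 µM 7-ethoxyresorufin plus 2 mM salicylamide, 37 °C, 40 min; resorufin fluorescence ex 530/em 590 nm, corrected for compound fluorescence. Ratio = (treated − blank)/(DMSO control − blank); mean ± SD, n = 3.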

Data set [2] in a line: Cytotoxicity against mouse Hepa-1c1c7 cells after 48 hrs by MTT assay. The class given is cell-based. The settings on record: hepa-1c1c7, 48 h. An outline of the steps: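 Murine hepatoma cells in α-MEM with 10% heat- and charcoal-treated fetal calf serum, passages 6–17; MTT read-out as for the cancer lines but with 48 h compound exposure. Highest concentration tested 25 µM. IC50 from survival-versus-concentration curve; mean and SD, n = 3.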
For orientation: Tetrazolium dyes change colour on reduction, which living cells bring about.

Data set [3] deals with NAD(P)H dehydrogenase [quinone] 1 (Mus musculus) (UniProt Q64669). Description: Induction of NQO1 activity in mouse Hepa-1c1c7 cells assessed as induction ratio at 0.1 uM after 48 hrs by MTT assay relative to control. The class given is cell-based. An outline of the steps: (§2)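 Hepa1c1c7 cells, 10,000 per well, 24 h, were then treated 48 h (DMSO ≤0.5%). Digitonin/EDTA lysates were assayed for menadione-dependent MTT-formazan formation using a G6P/G6PDH NADPH-generating mix with FAD at pH 7.4. The reaction ran 5 min, was stopped with dicoumarol, and read at A590. Degree of induction = (A test − blank)/(A control − blank). Ratios were read off the induction–concentration plot at the EROD test concentration.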

Data set [4] has the same target. Description: Induction of NQO1 activity in mouse Hepa-1c1c7 cells assessed as induction ratio at 7.5 uM after 48 hrs by MTT assay relative to control. The class given is cell-based. An outline of the steps:
as §2

The test system of data set [5] is HCT-116. The experiment in a line: Cell cycle arrest in human HCT116 cells released from G2 block assessed as accumulation at G1 phase at 15 uM after 24 hrs by flow cytometry. The class given is functional.
Data set [6] has as its system MCF7. Description: Selectivity ratio of IC50 for human CCL186 cells to IC50 for human MCF7 cells. Summed up:
(§3)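 MTT assay. MCF7 and CCL186 cells were grown in EMEM/10% FBS, HCT116 in McCoy's 5A/10% FBS. Seeding was 10,000 (MCF7), 4000 (HCT116) and 5000 (CCL186) cells per well, 24 h. Compound exposure was 72 h, DMSO ≤1% final. MTT 0.5 mg/ml for 3 h, formazan dissolved in DMSO, A590. IC50 came from sigmoidal survival curves, with 3 separate occasions per concentration. Ratio = IC50 CCL186 / IC50 of the cancer line.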

In data set [7] the target is T1, CYP1A1. The experiment in a line: Induction of CYP1A1 activity in mouse Hepa-1c1c7 cells assessed as induction ratio at 7.5 uM after 48 hrs by EROD assay relative to control. The class given is ADME, cell-based. An outline of the steps:
(§4)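 Hepa1c1c7 cells were seeded at 10,000 per well and grown 24 h. They were then exposed 48 h to compound (final DMSO 0.5% v/v) at about 4 × the NQO1 CD. After a PBS wash, cells got 5 µM 7-ethoxyresorufin plus 2 mM salicylamide in medium, 37 °C, 40 min. Resorufin was read at ex 530/em 590 nm, corrected for compound fluorescence. Ratio = (F treated − blank)/(F DMSO control − blank); mean ± SD, n = 3.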

In data set [8] the test system is HCT-116. The experiment in a line: Cell cycle arrest in human HCT116 cells released from G2 block assessed as accumulation at S phase at 15 uM after 24 hrs by flow cytometry. The class given is functional.
Data set [9] relates to HCT-116. The experiment in a line: Cell cycle arrest in human HCT116 cells released from G1 block assessed as accumulation at S phase at 15 uM after 24 hrs by flow cytometry. Format: functional. On the technique in general: Flow cytometry measures light scatter and fluorescence of single cells or particles in a stream.
For data set [10], the system named is HCT-116. The experiment in a line: Cell cycle arrest in human HCT116 cells released from G1 block assessed as accumulation at sub G1 phase at 15 uM after 24 hrs by flow cytometry. Format: functional.
The nature of data set [11]: Selectivity ratio of IC50 for human CCL186 cells to IC50 for human HCT116 cells. The settings on record: CCL186 cells and HCT116 cells, read-out: Ratio IC50. Format: ADME, cell-based, HCT-116. An outline of the steps: as §3
The test system of data set [12] is HCT-116. Description: Cell cycle arrest in human HCT116 cells released from G2 block assessed as accumulation at sub G1 phase at 15 uM after 24 hrs by flow cytometry. Format: functional.
Data set [13] deals with HCT-116. The experiment in a line: Cell cycle arrest in human HCT116 cells released from G1 block assessed as accumulation at G1 phase at 15 uM after 24 hrs by flow cytometry. The class given is functional.
Data set [14] concerns MCF7. Description: Antiproliferative activity against human MCF7 cells after 72 hrs by MTT assay. The class given is functional, cell-based. The settings on record: MCF7, 72 h. An outline of the steps:
(§5)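 Cells seeded at 10,000 (MCF7), 4000 (HCT116) or 5000 (CCL186) per well and grown 24 h; MCF7 and CCL186 in EMEM with pyruvate, glutamine, 10% FBS; HCT116 in McCoy's 5A with 10% FBS. Compounds from DMSO stocks (≤1% DMSO final), 72 h exposure; MTT 0.5 mg/ml for 3 h, formazan in DMSO read at 590 nm. IC50 from sigmoidal survival curve, three separate occasions.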

Data set [15] relates to HCT-116. The experiment in a line: Cell cycle arrest in human HCT116 cells released from G2 block assessed as accumulation at G2/M phase at 15 uM after 24 hrs by flow cytometry. The class given is functional.
In data set [16] the test system is HCT-116. Description: Antiproliferative activity against human HCT116 cells after 72 hrs by MTT assay. The class given is functional, cell-based. Conditions: HCT-116, 72 h. An outline of the steps: as §5
A short description of data set [17]: Antiproliferative activity against human CCL186 cells after 72 hrs by MTT assay. Format: cell-based. The settings on record: CCL186, 72 h. An outline of the steps: as §5
Data set [18] deals with HCT-116. Description: Cell cycle arrest in human HCT116 cells released from G1 block assessed as accumulation at G2/M phase at 15 uM after 24 hrs by flow cytometry. Format: functional.
Data set [19] addresses T1, CYP1A1. Description: Induction of CYP1A1 activity in mouse Hepa-1c1c7 cells assessed as induction ratio at 1 uM after 48 hrs by EROD assay relative to control. Format: ADME, cell-based. An outline of the steps: as §1
In data set [20] the target is NAD(P)H dehydrogenase [quinone] 1 (Mus musculus) (UniProt Q64669). Description: Induction of NQO1 activity in mouse Hepa-1c1c7 cells assessed as induction ratio at 1 uM after 48 hrs by MTT assay relative to control. The class given is cell-based. Summed up: as §2
Data set [21] has the same target. Description: Induction of NQO1 activity in mouse Hepa-1c1c7 cells assessed as induction ratio at 5 nM after 48 hrs by MTT assay relative to control. Format: cell-based. Summed up: as §2
Data set [22] deals with T1, CYP1A1. Description: Induction of CYP1A1 activity in mouse Hepa-1c1c7 cells assessed as induction ratio at 5 nM after 48 hrs by EROD assay relative to control. Format: ADME, cell-based. Summed up: as §4
A short description of data set [23]: Ratio of induction of NQO1 activity to induction of CYP1 activity in mouse Hepa-1c1c7 cells at 5 nM after 48 hrs.

As usually defined, the fold induction is the signal under treatment as a multiple of the control signal. A word on the IC50: it is the concentration at which inhibition is half-maximal. The low end stands for greater potency, the high end for weaker potency.

Structures are written as SMILES. Where only a bound is given, the exact number is not on record here.

Sequence of NAD(P)H dehydrogenase [quinone] 1 (Mus musculus) (Q64669 whole entry): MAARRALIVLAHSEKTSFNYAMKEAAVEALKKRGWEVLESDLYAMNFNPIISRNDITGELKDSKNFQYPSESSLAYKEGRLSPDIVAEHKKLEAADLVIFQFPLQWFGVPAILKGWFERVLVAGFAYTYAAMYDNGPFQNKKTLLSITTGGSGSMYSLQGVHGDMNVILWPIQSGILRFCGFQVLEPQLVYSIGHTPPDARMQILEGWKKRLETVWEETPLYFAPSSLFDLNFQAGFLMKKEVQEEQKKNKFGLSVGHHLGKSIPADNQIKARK

For `COc1cccc(/C=C2/C(=O)Nc3cc(Cl)ccc32)c1`, the fold induction at 48 h, 0.1 µM at CYP1A1 [1] came to 1.51. The half-maximal inhibitory concentration (IC50) in data set [2] was above 25 µM. Further, the Ratio in [3] came out at 2.56.
As for `O=C1Nc2ccccc2/C1=C\c1cccc(Oc2ccccc2)c1`, the Ratio in data set [4] was found to be 3.34. The Activity in the data set with HCT-116 [5] is 63.51%; in the data set with HCT-116 [8] it was 13.1%; in the data set on HCT-116 [9] it was 21.83%; in the data set on HCT-116 [10] it was 3.62%; in the data set on HCT-116 [12], 2.16%; in the data set with HCT-116 [13], 55.93%. In addition, the Activity in the data set with HCT-116 [15] is reported as 21.09%; with HCT-116 [18] it was 18.98%. Further, the “Ratio IC50” value in the data set with MCF7 [6] stood at 3.4. Besides, the fold induction at 48 h, 7.5 µM at CYP1A1 [7] is 1.08. Further, the 50% inhibitory concentration (IC50) in data set [2] came out at 10.8 µM; with MCF7 [14], 8.2 µM; with HCT-116 [16] it was 3.7 µM; in data set [17] it was 12.7 µM. Besides, the selectivity ratio in data set [11] stood at 1.5.
In the case of `COc1ccc2c(c1)NC(=O)/C2=C/c1ccc(OC)c(O)c1`, the fold induction at 48 h, 1 µM at CYP1A1 [19] stood at 1.05. The Activity turned out to be 26.01% in the data set on HCT-116 [5]; 15.36% in the data set with HCT-116 [8]; 21.13% with HCT-116 [9]; 5.26% in the data set with HCT-116 [10]; 15.54% with HCT-116 [12]; 17.49% with HCT-116 [13]. Moreover, the Activity in the data set with HCT-116 [15] came to 43.57%; with HCT-116 [18] it was 56.49%. The “Ratio IC50” value in the data set on MCF7 [6] was determined as 3.1. The 50% inhibitory concentration (IC50) is 9.8 µM in [2], 7.8 µM in the data set with MCF7 [14], 3.7 µM in the data set on HCT-116 [16] and 11.3 µM in [17]. In data set [11], the selectivity ratio is 1.4. For the same compound, the Ratio in data set [20] turned out to be 4.34.
With `COc1cc(/C=C2/C(=O)Nc3ccccc32)cc(OC)c1OC`, the Activity was 42.06% in the data set with HCT-116 [5]; 16.84% in the data set with HCT-116 [8]; 21.42% in the data set with HCT-116 [9]; 3.78% in the data set with HCT-116 [10]; 4.13% in the data set with HCT-116 [12]; 56.85% in the data set on HCT-116 [13]. Moreover, the figures for the Activity in the data set with HCT-116 [15] and in the data set with HCT-116 [18] were 36.45% and 18.54%, respectively. In addition, in data set [2], the 50% inhibitory concentration (IC50) is above 25 µM.
On to `O=C1Nc2ccccc2/C1=C1\C(=O)Nc2ccccc21` [ISOINDIGO], for which the fold induction at 48 h, 0.1 µM on CYP1A1 [1] came out at 1.44. In addition, in [2], the 50% inhibitory concentration (IC50) is above 25 µM. Further, the Ratio in data set [3] was found to be 2.8.
For `O=C1Nc2ccccc2/C1=C1\C(=O)Nc2ccc(Cl)cc21`, in data set [2], inhibition was half-maximal at 20.5 µM (IC50). Also, the Ratio in data set [21] was determined as 2.42; in data set [23], 1.05. Moreover, on CYP1A1 [22], the fold induction at 48 h, 0.005 µM amounted to 2.31.
For `O=C1Nc2ccccc2/C1=C1\C(=O)Nc2cc(F)ccc21`, in that order: above 25 µM, 2.56, 0.93 and 2.75.
Take `O=C1Nc2ccccc2/C1=C1\C(=O)Nc2cc(C(F)(F)F)ccc21`: the IC50 in data set [2] was above 25 µM. Also, the results for the Ratio in data set [21] and in data set [23] were 2.99 and 0.99, respectively. Also, the fold induction at 48 h, 0.005 µM at CYP1A1 [22] was 3.01.
